Sampled rows, rich in hits. Any-hit rate of the full collection: about 2%.
EBV gp42 inh = inhibitors of Epstein-Barr virus glycoprotein 42; 220,000 tested, 0.42% active; Fluorescence polarization binding assay, mP read-out; inhibition, % (tested at 21.74 µM)
Runt-SMMHC FRET = blocks binding of human RUNX1 Runt domain to CBFb-SMMHC; Q01196+Q13951; Cerulean-Runt/Venus-CBFb-SMMHC FRET ratio 530/480, 1 h; inhibition, % at 20 µM; 220,000 tested, 0.74% active;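 active = mean inhibition across duplicate retests at 20 µM reaching about 50%, limit read from the data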;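 also: inhibitors lower the FRET ratio by blocking Runt binding to CBFb-SMMHC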
PKD1 inh = inhibitors of human PKD1 kinase; PKD1 kinase fluorescence polarization assay; 200,000 tested, 0.056% active; inhibition, % (concentration not given with the values)
Target sequence (Q15139 whole entry, looked up): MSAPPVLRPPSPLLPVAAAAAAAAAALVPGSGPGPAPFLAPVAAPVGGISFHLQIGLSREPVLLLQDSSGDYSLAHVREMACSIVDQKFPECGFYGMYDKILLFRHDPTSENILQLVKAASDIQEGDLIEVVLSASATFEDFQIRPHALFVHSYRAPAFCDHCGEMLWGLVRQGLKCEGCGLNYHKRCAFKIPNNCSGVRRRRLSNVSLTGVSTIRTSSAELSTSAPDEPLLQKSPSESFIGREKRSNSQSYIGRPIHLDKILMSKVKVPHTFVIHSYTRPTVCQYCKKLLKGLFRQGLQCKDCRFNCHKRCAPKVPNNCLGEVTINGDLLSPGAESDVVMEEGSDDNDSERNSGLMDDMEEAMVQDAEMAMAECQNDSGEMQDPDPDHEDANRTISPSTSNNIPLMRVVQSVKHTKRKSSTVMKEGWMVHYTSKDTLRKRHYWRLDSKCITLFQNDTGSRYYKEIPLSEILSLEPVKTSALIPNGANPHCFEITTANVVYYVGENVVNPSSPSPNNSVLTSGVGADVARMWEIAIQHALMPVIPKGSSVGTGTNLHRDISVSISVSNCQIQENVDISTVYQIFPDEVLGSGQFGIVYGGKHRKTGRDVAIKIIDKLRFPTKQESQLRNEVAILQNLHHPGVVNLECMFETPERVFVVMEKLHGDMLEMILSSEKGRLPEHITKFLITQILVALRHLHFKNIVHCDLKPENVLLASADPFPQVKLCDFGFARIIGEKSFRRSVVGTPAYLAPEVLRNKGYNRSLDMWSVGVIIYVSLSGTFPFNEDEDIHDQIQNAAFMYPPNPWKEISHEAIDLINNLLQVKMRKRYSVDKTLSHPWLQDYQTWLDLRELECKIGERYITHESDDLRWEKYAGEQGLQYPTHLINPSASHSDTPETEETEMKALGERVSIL
MEX-5 binding = C. elegans MEX-5 TCR-2 RNA binding activity; activity score (negative = inhibition of binding), % at 10 µM; AID 1832; Q9XUB2; MEX-5/FITC-TCR2 RNA binding, fluorescence polarization; hits give low values; 300,000 tested, 0.38% active;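 active = inhibition past about -25% in most replicates, and total fluorescence under double the plate's negative control median, limit read from the data; inconclusive = replicates evenly split on the limit, or fluorescence at least double controls; inactive = too little inhibition in most replicates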
Runt-CBFb FRET = inhibitors of human RUNX1 Runt domain binding to CBFb | Cerulean-Runt/Venus-CBFb FRET ratio 530/480, 1 h | inhibition, % at 20 µM | 220,000 tested, 0.46% active | AID 1496;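 active = inhibition over about 50% at 20 µM in the single-dose screen, limit read from the data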
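Reagent – Venus-CBFb binding partner, 100 nM · Assay system – Cerulean-tagged RUNX1 Runt domain (FRET donor) fusion protein · Input – 100 nM per protein · Incubation – two 1 h room-temperature incubations shielded from light · Measured by – FRET fluorescence · Medium – Tris buffer pH 7.5 with salts and BSA · Benchmarks – unlabeled CBFb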
RanGTP-Imp inh = disruptors of Ran-importin-beta complex formation – biochemical, FRET, CFP-Ran, YFP-importin-beta, homogeneous, primary screen. cell-free CFP-Ran/YFP-importin-beta FRET ratio. inhibition, % (concentration not given with the values). 300,000 tested, 1.1% active;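 active = more than half of the replicate wells show a fall in the fluorescence ratio signal beyond about 16%, limit read from the data, passing the limit was not always enough; inconclusive = exactly half of the replicate wells pass the set limit; inactive = fewer than half of replicates pass the limit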
YIC counter = counter-screen: alters YIC FRET probe signal; shares compounds with RanGTP-Imp inh; Purified YIC probe, intramolecular FRET ratio YFP/CFP; IC50, µM; 1,000 tested, 40% active;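 active = fitted half-maximal inhibitory concentration no more than tenfold above the top dose tested; inconclusive = flat fit with 30 to 70% activity, or poor fit; inactive = half-maximal concentration beyond tenfold above the top dose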
Numbers stand for hits; – = inactive; ? = inconclusive; · = not tested or not shown. Rule as the data show it, unless noted: active = inhibition above about 50%; inactive = the rest.

SMILES	EBV gp42 inh	Runt-SMMHC FRET	PKD1 inh	MEX-5 binding	Runt-CBFb FRET	RanGTP-Imp inh	YIC counter
Cc1cc(C)c(C2=CC(c3ccccc3)n3ncnc3N2)cc1C (stereo not drawn)	·	·	·	–	·	18.0	30.4
COc1ccc(N2CCN(CCCNC(=O)C(=O)c3c(C)[nH]c4ccccc34)CC2)cc1	·	·	·	–	·	–	·
Cc1sc2ncnc(NCc3cccnc3)c2c1C	–	–	–	–	–	36.6	–
CC(=O)Nc1sc(C)c(C)c1C(=O)OCCOc1ccccc1	·	·	·	–	·	?	·
COCCNC(=O)c1cnn2c(C(F)F)cc(-c3ccc(C)cc3)nc12	–	–	–	–	–	18	42
Cc1cc(C)c2c(N)c(C(=O)NN3CC(=O)N(c4ccccc4F)CC3=O)sc2n1	–	–	–	–	–	16	–
CCCc1noc(-c2cccc([N+](=O)[O-])c2)n1	–	–	–	–	–	24.4	–
CCc1ccc(CNc2ccc3c(c2)ncn3CC)cc1	·	·	·	–	·	17	–
O=C(c1ccco1)c1cc2c(ccc3ccccc32)oc1=O	–	–	–	–	–	24.0	21.1
CCC1(c2ccccc2)NC(=O)N(CC(=O)Nc2cc(S(=O)(=O)N3CCCCC3)ccc2OC(C)C)C1=O (stereo not drawn)	·	·	·	–	·	–	·
Cn1c(=O)cc(Nc2ccccc2)[nH]c1=O	·	·	·	–	·	?	·
CCCCn1c(SCC(=O)NC2CC2)nnc1-c1ccncc1	·	·	·	–	·	–	·
Cc1cc(S(=O)(=O)N2CCN(c3c(C)cccc3C)CC2)ccc1F	–	–	–	–	–	22.0	–
CC(C)(C)n1cnc2cc(NCc3ccc(Br)cc3)ccc21	·	·	·	–	·	23	–
COc1ccccc1C(=O)NCCNc1nc2cc(C)cc(C)c2cc1C#N	·	·	·	–	·	19	40
CCOc1cc(/C=C2\C(=N)N3N=C(C)SC3=NC2=O)ccc1OCCOc1cccc(OC)c1	·	·	·	–	·	–	·
CCOc1ccc(C)cc1S(=O)(=O)Nc1ccc(Cl)cn1	–	–	–	–	–	19	–
Cc1cccc(N2CCN(S(=O)(=O)c3ccc4c(c3)CC(=O)N4C)CC2)c1C	·	·	·	–	·	–	·
C=CCOc1ccccc1CN1CCN(CCc2ccccc2)C(CCO)C1 (stereo not drawn)	·	·	·	–	·	–	·
CC(=O)c1ccc(S(=O)(=O)N2CCCC(N(C)CCc3ccccn3)C2)cc1 (stereo not drawn)	·	·	·	–	·	–	·
O=C(CN1C(=O)NC2(CCCC2)C1=O)Nc1ccc(F)c([N+](=O)[O-])c1	·	·	·	–	·	–	·
CCOC(=O)C(=O)Nc1cc(C(=O)OC)cc(C(=O)OC)c1	–	–	–	–	–	16.1	–
CCCCC(=O)Nc1ccc(NC(=O)c2ccc([N+](=O)[O-])cc2Cl)cc1OC	–	–	–	–	–	–	·
O=[N+]([O-])c1ccc(SCCO)nc1SCCO	–	–	·	–	–	–	·
COCCNC(=O)c1cc2cc3ccc(OC)cc3nc2o1	·	·	·	–	·	–	·
SMILES	EBV gp42 inh	Runt-SMMHC FRET	PKD1 inh	MEX-5 binding	Runt-CBFb FRET	RanGTP-Imp inh	YIC counter
CCOc1cc(-n2cnnn2)c(OCC)cc1NC(=O)c1cc2ccc(N(CC)CC)cc2oc1=O	·	·	–	·	·	·	·
Cc1ccc(-c2c(C(=O)N/N=C/c3ccc4c(c3)OCO4)nnn2-c2nonc2N)cc1	·	·	·	–	·	23	–
CCOc1ccc(NC(=O)Nc2cccnc2)cc1	–	–	–	–	–	?	·
COc1ccc(CO[C@@H]2O[C@H](CO)[C@@H](O)[C@H](O)[C@H]2NC(C)=O)cc1OC	·	·	·	–	·	–	·
CCn1c(CSc2nnc(-c3ccncc3)n2CCOC)nc2cc(C(=O)O)ccc21	–	–	–	–	–	–	·
Cc1cc(NC(=O)c2c(F)c(F)c(F)c(F)c2F)no1	–	–	–	–	–	22.5	–
CCN(CC)Cc1c(O)c(Cl)cc2c3c(c(=O)oc12)CCCC3	–	–	–	–	107.0	47.7	23.1
CC(C)Sc1nc(N2CCOCC2)c2c(c1C#N)CC(C)(C)N(C)C2	–	79.2	–	–	–	27.3	39.3
CCOC(=O)N1CCN(c2cc(=O)n(Cc3ccc(F)cc3)c(=O)[nH]2)CC1	–	–	–	–	–	25.8	–
O=[N+]([O-])c1ccc(CNC2CCCc3ccccc32)cc1 (stereo not drawn)	–	72	–	–	–	25	–
COc1ccc(NS(=O)(=O)c2cc(NC(=O)c3cccs3)ccc2N2CCOCC2)cc1	–	–	–	–	–	15.6	–
COc1ccc2cc(C(=O)NCc3ccccc3)c(=Nc3ccc(C(=O)O)cc3)oc2c1	–	–	–	–	–	–	·
CN(C)S(=O)(=O)c1cccc(NC(=O)CNC2CCCCC2)c1	–	–	·	–	–	27	–
COc1ccc(CCNC(=O)Cc2ccc(NC3=NC4CS(=O)(=O)CC4S3)cc2)c(OC)c1 (stereo not drawn)	·	·	·	–	·	–	·
COc1ccc(Cl)cc1S(=O)(=O)N1CCC(C(=O)NCc2ccccn2)CC1	·	·	·	–	·	–	·
Cc1ccc(/C=C2/C(=O)N=C(N)N2C)s1	–	–	–	–	–	–	·
C[C@@H]1CN([C@@H](C)CO)C(=O)c2cc(NS(C)(=O)=O)ccc2O[C@@H](C)CCCCO[C@H]1CN(C)C(=O)Cc1ccccc1	·	·	·	·	·	·	–
NC(=O)c1ccccc1NC(=O)/C=C/c1ccc(Cl)cc1	–	–	–	–	–	23	–
CCc1cc(C(=O)N2CCCC(C(=O)c3ccc(Oc4ccccc4)cc3)C2)n(C)n1 (stereo not drawn)	·	·	·	–	·	–	·
CCn1c(SCC(=O)N(Cc2ccccc2)C2CCS(=O)(=O)C2)nc2ccccc2c1=O (stereo not drawn)	–	–	–	–	–	20	–
Cc1ccc2nc(N3CCN(C(=O)c4ccc(F)cc4)CC3)c(C#N)cc2c1	·	·	·	–	·	22	25
O=C(CN1CCN(c2ccc(Cl)cc2[N+](=O)[O-])CC1)N1CCOCC1	–	–	·	–	–	–	·
CC(=O)OCC1(C)CN(c2ccccc2)N(C(=O)c2ccc(F)cc2)C1=O (stereo not drawn)	–	–	–	–	–	–	·
CC(=O)N(/N=C1\Sc2ccccc2C1=O)c1ccccc1C	·	–	–	–	·	23.8	39.9
CC1CC1c1ccc(/C=C(\C#N)C(=O)Nc2ccccc2Cl)o1 (stereo not drawn)	–	–	–	–	–	36	52
SMILES	EBV gp42 inh	Runt-SMMHC FRET	PKD1 inh	MEX-5 binding	Runt-CBFb FRET	RanGTP-Imp inh	YIC counter
O=C(Cc1ccccc1)NCC(=O)N/N=C/c1ccc(C(=O)O)cc1	·	·	·	–	·	–	·
COc1ccccc1N1CCN(c2cc(=O)n(Cc3ccc(F)cc3)c(=O)[nH]2)CC1	–	–	–	–	–	?	·
COc1ccc(CCNC(=O)[C@@H](NC(=O)c2ccccc2F)C(C)C)cc1OC	–	–	–	–	–	–	·
CCOC(=O)/C=C1/N(C)c2ccccc2C1(C)C	–	–	·	–	–	–	·
Cc1cc(C(=O)COC(=O)COc2ccc(C#N)cc2)c(C)n1C1CC1	·	·	·	–	·	–	·
Cc1ccc(-c2cc3nc(-c4ccccc4)cc(N4CCC5(CC4)OCCO5)n3n2)cc1	–	–	–	–	–	29.5	5.56
